Screens deposited in PubChem BioAssay by several laboratories.
UCH37 DUB inh: human UCH37 deubiquitinating enzyme inhibition | Q9Y5K5 | purified proteasome/UCH37, Ub-AMC cleavage fluorescence | inhibition, % (concentration not given with the values) | 0.33% of 330,000 active | AID 588478;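 active = mean inhibition over replicate wells above about 20%, limit read from the data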;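 note: 0% = compound-free wells with enzyme and 100% = wells lacking proteasome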
Target sequence (Q9Y5K5 whole entry, looked up): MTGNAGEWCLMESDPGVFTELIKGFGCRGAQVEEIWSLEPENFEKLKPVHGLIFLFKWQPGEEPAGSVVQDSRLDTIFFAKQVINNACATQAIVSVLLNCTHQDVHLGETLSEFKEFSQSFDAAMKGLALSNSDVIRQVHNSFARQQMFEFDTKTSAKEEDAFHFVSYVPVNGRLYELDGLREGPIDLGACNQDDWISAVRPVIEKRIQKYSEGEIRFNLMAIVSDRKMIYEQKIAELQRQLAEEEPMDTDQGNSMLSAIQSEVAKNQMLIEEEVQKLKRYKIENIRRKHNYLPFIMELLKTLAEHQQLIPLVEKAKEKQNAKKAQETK
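Signal – fluorescence, ex 355 nm, em 460 nm · System – Proteasome-bound UCH37 · Input – 0.15 nM proteasome as dispensed · Timing – 30 min preincubation with enzyme, 25 min cleavage at room temperature · Read-out basis – percent inhibition of cleavage signal versus uninhibited and no-proteasome wells · Medium – Tris-HCl pH 7.4 with ATP-MgCl2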
Vif imaging: inhibitors of HIV Vif | HEK293T cells, Vif self-association by quenched fluorescence, imaging, 24 h | inhibition, % at 7.49 µM | 0.35% of 340,000 active | AID 602346; in the data active = inhibition above about 50%, passing the limit was not always enough; inconclusive = no clear call, values can overlap the other calls; inactive = below about 31%
N-glyco inh: N-linked glycosylation inhibition. 0.23% of 360,000 active. reporter increase, % at 12.5 µM. AID 588692. D54 ERlucT glycosylation luciferase reporter, 24 h; percent of 100 nM tunicamycin response;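 active = mean luciferase reporter signal, scaled so untreated is 0 and the glycosylation-blocking control 100, at or above a set limit in every replicate; inconclusive = mean reaches the limit but not every replicate does; inactive = mean below the limit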;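 note: luciferase carries N-glycosylation sites so blocking glycosylation raises the light; 0% = median of neutral control wells and 100% = median of 100 nM tunicamycin wells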
MsrA inh: inhibitors of bovine MsrA. purified bovine MsrA, absorbance read-out. inhibition, % at 15.5 µM. 0.75% of 360,000 active. AID 651718; in the data active = inhibition above about 4.5%;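 note: 0% = vehicle wells with enzyme and 100% = reference inhibitor wells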
MsrA act: bovine methionine sulfoxide reductase A activation | purified bovine MsrA, absorbance read-out | activation, % at 10.6 µM | 0.3% of 360,000 active | AID 602163; in the data active = activation above about 7.5%;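 note: 0% = vehicle and 100% = reference activator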
aDG glyco up: alpha-DG glycosylation activation; Pro5-aDG cells, alpha-DG glycosylation AlphaScreen (IIH6); 0% Pro5, 100% B10-LARGE cell signal; activation, % at 10 µM; 0.22% of 360,000 active; AID 624168;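 active = activation of at least 8% versus controls, or a plate z-score of at least 8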;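 note: Pro5 are CHO cells carrying HIG-tagged alpha-DG that lacks glycosylation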
Active calls of the source: *; ? = inconclusive; · = not tested or not shown. This is a sample that favours compounds with a hit; in the whole collection about 1.9% have one here.

SMILES	UCH37 DUB inh	Vif imaging	N-glyco inh	MsrA inh	MsrA act	aDG glyco up
O=C(NN=Cc1ccc(N(CCCl)CCCl)cc1)c1cccc([N+](=O)[O-])c1	·	7	-2	1	-4	0
O=c1c2ccccc2[se]n1-c1ccccc1	1	-6	2	0	20*	0
CC12CC[C@H]3[C@@H](CCC4(O)C[C@H](O)CCC34C=NNC(=O)c3ccccc3O)C1(O)CCC2C1=CC(=O)OC1 (some centres not stated)	-5	·	·	·	·	·
CN1C(=O)/C(=C\c2ccc(N3CCCCC3)o2)C(=O)NC1=S	22*	2	-3	0	-3	0
Cc1cc(C)c(-n2c(O)c(/C=N/N3CCCCC3c3cccnc3)c(=O)[nH]c2=O)c(C)c1 (configuration not stated)	2	5	-2	1	-1	0
Cc1cccc(N2C(=O)NC(=O)/C(=C\c3cccn3-c3ccc(Cl)cc3)C2=O)c1	1	6	11	0	1	0
C=CCn1c(O)c(C=Nc2c(C)n(C)n(-c3ccccc3)c2=O)c(=O)[nH]c1=O	20*	0	1	3	-1	0
CCOC(=O)C(=NNc1ccccc1)N1CC1	10	·	·	·	·	·
CN1C(=O)/C(=C/C=C/c2ccco2)C(=O)NC1=S	8	?	0	1	-12	1
CN1CCN(c2ccc(/C=C3\C(=O)NC(=S)N(c4cccc(Br)c4)C3=O)o2)CC1	21*	6	3	0	-2	0
CN1CCN(c2ccc([N+](=O)[O-])c(N/N=C3\CN4CCC3CC4)c2)CC1	·	-10	-5	0	-1	0
CN(C)c1ccc(/C=C/C=C2/C(=O)NC(=O)N(c3ccccc3)C2=O)cc1	6	25	1	-1	-8	0
Cc1ccc(N2C(=O)NC(=O)/C(=C\C=C\c3ccco3)C2=O)cc1	2	·	42*	0	-1	0
O=C1C(=O)c2cccc3cccc1c23	3	7	7	1	0	0
COC(=O)C1C2c3ccccc3OC1(C)N=c1sc(=Cc3cnn(C)c3C)c(=O)n12 (configuration not stated)	2	·	·	·	·	·
O=c1[nH]c(O)c(/C=C2/C=CC(c3cc(Cl)ccc3Cl)=N2)c(=O)[nH]1	7	-3	49*	0	-5	0
CC1Oc2cc3c(-c4c(O)cc(O)c5c(O)c6c(cc45)OC(C)C(C)C6=O)c(O)cc(O)c3c(O)c2C(=O)C1C (configuration not stated)	40*	-7	-12	·	-5	0
O=C1NC(=O)N(c2ccccc2)C(=O)/C1=C/C=C/c1ccco1	·	21	29*	-1	-3	0
Cn1c(O)c(C(=O)c2ccccc2F)c(=O)n(C)c1=O	3	22	1	1	-1	0
Cc1cccc(N2C(=O)NC(=O)/C(=C\C=C\c3ccco3)C2=O)c1	1	15	42*	1	-6	0
Cc1cc(C)nc(N2Cc3ccccc3C2=N)n1	1	22	37*	0	-4	3
Cc1ccc(N2Cc3ccccc3C2=N)cc1[N+](=O)[O-]	3	0	1	0	-3	0
CN(CCCCC(=O)C=NO)Cc1ccccc1 (tested in a mixture with another compound)	-1	·	·	·	·	·
Cc1ccc(-n2c(O)c(/C=N/N3CCCCC3c3cccnc3)c(=O)[nH]c2=S)cc1 (configuration not stated)	5	0	1	4.5*	-15	0
COC1C(O)C(C)OC(OC2C(Oc3cccc4c(O)c5c(=O)oc6ccc(C)c7c(=O)oc(c34)c5c67)OC(C)C(O)C2O)C1O (configuration not stated)	·	51*	43*	0	-2	0
SMILES	UCH37 DUB inh	Vif imaging	N-glyco inh	MsrA inh	MsrA act	aDG glyco up
CC[C@H](C)C=C(C)/C=C/C1=CC2=C(Cl)C(=O)[C@@](C)(OC(C)=O)C(=O)C2=CO1	20	·	·	·	·	·
COc1ccc(C=NN=C(N)N)cc1	2	·	·	·	·	·
Cc1ccc(-c2nc(N(C)C3CCN(C)CC3)c3ccccc3n2)cc1	-2	·	49*	3	-6	0
COc1cc(C2c3cc4c(cc3CC3COC(=O)C32)OCO4)cc(OC)c1OC (configuration not stated)	1	87*	14	1	-7	-1
Cc1c(N=Cc2c(O)n(C)c(=O)[nH]c2=O)c(=O)n(-c2ccccc2)n1C	11	-1	2	1	-5	0
COC1/C=C/C=C(\C)Cc2cc(O)c(Cl)c(c2)N(C)C(=O)CC(OC(=O)C(C)C)C2(C)OC2C(C)C2CC1(O)NC(=O)O2 (configuration not stated)	·	64*	-14	0	-1	0
Cc1[nH]c2ccccc2c1C=NO	1	·	·	·	·	·
O=C1NC(=O)N(Cc2ccccc2)C(=O)/C1=C\C=C\c1ccco1	8	39	?	1	-3	0
C[C@H]1CCC[C@@H](O)CCCC=Cc2cc(O)cc(O)c2C(=O)O1	0	·	·	·	·	·
O=[N+]([O-])C=C1NCCN1Cc1ccc(Cl)nc1	5	·	·	·	·	·
CCCC(=O)Nc1ccc(N2CCN(CC)CC2)c(Cl)c1	6	-2	0	0	-1	0
COc1ccccc1CC1C(=NO)C2CCN1CC2 (configuration not stated)	3	·	·	·	·	·
CCCCOc1ccc(CC2C(=O)N(C)C(=O)N(C)C2=O)cc1	29*	0	1	0	-11	0
Cc1ccc(N2C(=O)NC(=O)/C(=C\C=C\c3ccco3)C2=O)cc1C	5	5	47*	0	-3	0
NC(=N[N+](=O)[O-])N1CCN(C(=O)Oc2ccc([N+](=O)[O-])cc2)CC1	0	·	·	·	·	·
CC(=Nc1ccc2c(c1)CCC2)c1c(O)n(C)c(=O)n(C)c1=O	32*	0	0	1	0	0
CCC12CN3CCN(CC(C3)C1=NO)C2	2	·	·	·	·	·
CC(=O)c1cccc(NC(=O)N2C[C@H]3C[C@@H](C2)c2cccc(=O)n2C3)c1	1	6	2	1	-1	0
Cc1ccc2c(C)c3ccc4ccccc4c3c[n+]2c1	·	-18	37*	1	-3	0
COC(=O)C1=C(c2ccc(Cl)c(C(F)(F)F)c2)C[C@@H]2CC[C@H]1N2C(=O)NCCO	33*	0	6	0	2	0
COC(=O)C1C2c3ccccc3OC1(C)N=c1sc(=Cc3cn(C)nc3C)c(=O)n12 (configuration not stated)	2	·	·	·	·	·
Cc1ccccc1-n1c(O)c(/C=N/Nc2nc3c(c(=O)n(C)c(=O)n3C)n2C)c(=O)[nH]c1=S	8	0	1	2	-6	0
Cc1cccc(N2C(=O)NC(=O)/C(=C/c3ccc([N+](=O)[O-])o3)C2=O)c1	21*	·	·	·	·	·
